How the values were obtained:
Design in all cases: scale not given: the % may be the effect or the level left
[1] = Antioxidant activity assessed as reduction in generation of hydroxyl radicals at 200 ug/mL measured as malondialdehyde formation by spectrophotometry relative to control; assay type: functional
[2] = Antioxidant activity assessed as reduction in lipid peroxidation in microsomes at 100 ug/mL measured as malondialdehyde formation by spectrophotometry relative to control; assay type: functional; settings: Microsome
[3] = tested on: Rattus norvegicus; assay: Antidyslipidemic activity against triton-induced hyperlipidemia in Charles Foster rat assessed as reduction in triglyceride level at 100 mg/kg, po after 18 hrs relative to control; assay type: functional
How it was run: (§1)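 Adult male Charles Foster rats (200 […] 225 g), six per group. Triton WR-1339 at 400 mg/Kg ip induced hyperlipidemia. Test compound was given at 100 mg/Kg po, suspended in 0.2% w/v gum acacia in water, at the same time as triton; vehicle controls were included. After 18 h, retro-orbital blood was taken into EDTA and plasma obtained (2500 g, 4 °C, 10 min). Plasma was diluted 1:3 in saline and TC, PL and Tg measured by standard methods. Reported as mean […] SD; Student's t-test.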

[4] = Antioxidant activity assessed as reduction in generation of superoxide radicals at 200 ug/mL measured as formazone formation by spectrophotometry relative to control; assay type: functional
How it was run: (§2)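 Superoxide was generated enzymatically with xanthine ([…]), xanthine oxidase (0.04 U) and nitroblue tetrazolium (320 μM) in 100 mM phosphate buffer, pH 8.2, with or without compound. Incubated 30 min at 37 °C, then stopped with glacial acetic acid. Formazone was quantified spectrophotometrically (nmol/min). Mean ± SD of six; Student's t-test.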

[5] = tested on: Rattus norvegicus; assay: Antidyslipidemic activity against triton-induced hyperlipidemia in Charles Foster rat assessed as reduction in phospholipid level at 100 mg/kg, po after 18 hrs relative to control; assay type: functional; how it was run: as §1
[6] = tested on: Rattus norvegicus; assay: Antidyslipidemic activity against triton-induced inhibition of post heparin lipolytic activity in Charles Foster rat hyperlipidemia model assessed as formation of free fatty acid per mL of plasma at 100 mg/kg, po after 18 hrs relative to control; assay type: functional
How it was run: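 Triton WR-1339 rat model (400 mg/Kg ip; compound 100 mg/Kg po in gum acacia, given with triton; six rats per group). Post-heparin lipolytic activity was measured in plasma collected at 18 h. Expressed as nmol free fatty acid formed/h/mL plasma; mean ± SD.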

[7] = Antioxidant activity assessed as reduction in lipid peroxidation in microsomes at 200 ug/mL measured as malondialdehyde formation by spectrophotometry relative to control; assay type: functional; settings: Microsome
[8] = Antioxidant activity assessed as reduction in generation of hydroxyl radicals at 100 ug/mL measured as malondialdehyde formation by spectrophotometry relative to control; assay type: functional
[9] = tested on: Rattus norvegicus; assay: Antidyslipidemic activity against triton-induced hyperlipidemia in Charles Foster rat assessed as reduction in total cholesterol level at 100 mg/kg, po after 18 hrs relative to control; assay type: functional; how it was run: as §1
[10] = Antioxidant activity assessed as reduction in generation of superoxide radicals at 100 ug/mL measured as formazone formation by spectrophotometry relative to control; assay type: functional; how it was run: as §2
[11] = tested on: Rattus norvegicus; assay: Decrease in triton-induced increase in protein level in Charles Foster rat hyperlipidemia model at 100 mg/kg, po after 18 hrs relative to control; assay type: functional
[12] = Antioxidant activity assessed as reduction in lipid peroxidation in microsomes at 200 ug/mL measured as malondialdehyde formation by spectrophotometry relative to control; settings: Microsome

CC(=O)OC[C@H]1O[C@@H](NC(=S)N/N=C(\C)c2cc(C)ccc2C)[C@H](OC(C)=O)[C@@H](OC(C)=O)[C@@H]1OC(C)=O
Activity [1]: 29%
Activity [2]: 16%
Activity [3]: 17%
Activity [4]: 30%
Activity [5]: 18%
Activity [6]: 10%
Activity [7]: 26%
Activity [8]: 16%
Activity [9]: 18%
Activity [10]: 20%
Activity [11]: 12%

CC(=O)OC[C@H]1O[C@@H](NC(=S)N/N=C/c2ccc([N+](=O)[O-])cc2)[C@H](OC(C)=O)[C@@H](OC(C)=O)[C@@H]1OC(C)=O
Activity [1]: 23%
Activity [2]: 18%
Activity [3]: 11%
Activity [4]: 23%
Activity [5]: 14%
Activity [6]: 13%
Activity [7]: 31%
Activity [8]: 17%
Activity [9]: 19%
Activity [10]: 13%
Activity [11]: 22%

CC(=O)OC[C@H]1O[C@@H](NC(=S)N/N=C(\C)c2cccc([N+](=O)[O-])c2)[C@H](OC(C)=O)[C@@H](OC(C)=O)[C@@H]1OC(C)=O
Activity [1]: 35%
Activity [2]: 20%
Activity [3]: 18%
Activity [4]: 33%
Activity [5]: 19%
Activity [6]: 10%
Activity [7]: 30%
Activity [8]: 24%
Activity [9]: 23%
Activity [10]: 17%
Activity [11]: 19%

CC(=O)OC[C@H]1O[C@@H](NC(=S)NNc2ccccc2)[C@H](OC(C)=O)[C@@H](OC(C)=O)[C@@H]1OC(C)=O
Activity [1]: 42%
Activity [2]: 23%
Activity [3]: 9%
Activity [4]: 32%
Activity [5]: 10%
Activity [6]: 8%
Activity [7]: 39%
Activity [8]: 25%
Activity [9]: 11%
Activity [10]: 19%
Activity [11]: 16%

CC(=O)OC[C@H]1O[C@@H](NC(=S)N/N=C/c2ccc([N+](=O)[O-])s2)[C@H](OC(C)=O)[C@@H](OC(C)=O)[C@@H]1OC(C)=O
Activity [1]: 37%
Activity [2]: 11%
Activity [3]: 14%
Activity [4]: 34%
Activity [5]: 16%
Activity [6]: 14%
Activity [7]: 23%
Activity [8]: 20%
Activity [9]: 13%
Activity [10]: 20%
Activity [11]: 19%

OC[C@@H](O)[C@@H](O)[C@H](O)[C@H](O)CO
Activity [8]: 45%

Cc1ccc(C)c(OCCCC(C)(C)C(=O)O)c1 [GEMFIBROZIL]
Activity [3]: 37%
Activity [5]: 39%
Activity [6]: 34%
Activity [9]: 38%
Activity [11]: 33%

COc1ccc(/C=N/NC(=S)N[C@@H]2O[C@H](COC(C)=O)[C@@H](OC(C)=O)[C@H](OC(C)=O)[C@H]2OC(C)=O)cc1
Activity [1]: 34%
Activity [2]: 26%
Activity [3]: 10%
Activity [4]: 33%
Activity [5]: 15%
Activity [6]: 8%
Activity [7]: 35%
Activity [8]: 20%
Activity [9]: 17%
Activity [10]: 25%
Activity [11]: 15%

CC(=O)OC[C@H]1O[C@@H](NC(=S)NNc2ccc([N+](=O)[O-])cc2[N+](=O)[O-])[C@H](OC(C)=O)[C@@H](OC(C)=O)[C@@H]1OC(C)=O
Activity [1]: 26%
Activity [2]: 23%
Activity [3]: 8%
Activity [4]: 28%
Activity [5]: 10%
Activity [6]: 17%
Activity [7]: 36%
Activity [8]: 18%
Activity [9]: 13%
Activity [10]: 22%
Activity [11]: 13%

CC(=O)OC[C@H]1O[C@@H](NC(=S)N/N=C(\C)c2cccc(N)c2)[C@H](OC(C)=O)[C@@H](OC(C)=O)[C@@H]1OC(C)=O
Activity [1]: 38%
Activity [2]: 19%
Activity [3]: 13%
Activity [4]: 38%
Activity [5]: 15%
Activity [6]: 9%
Activity [7]: 35%
Activity [8]: 20%
Activity [9]: 16%
Activity [10]: 23%
Activity [11]: 20%

CC(=O)OC[C@H]1O[C@@H](NC(=S)NNc2ccc(F)cc2)[C@H](OC(C)=O)[C@@H](OC(C)=O)[C@@H]1OC(C)=O
Activity [1]: 36%
Activity [2]: 22%
Activity [3]: 9%
Activity [4]: 29%
Activity [5]: 14%
Activity [6]: 14%
Activity [7]: 34%
Activity [8]: 22%
Activity [9]: 13%
Activity [10]: 15%
Activity [11]: 18%

Oc1ncnc2[nH]ncc12
Activity [10]: 77%

CC(=O)OC[C@H]1O[C@@H](NC(=S)NNc2ccc(F)cc2F)[C@H](OC(C)=O)[C@@H](OC(C)=O)[C@@H]1OC(C)=O
Activity [1]: 35%
Activity [2]: 24%
Activity [3]: 25%
Activity [4]: 27%
Activity [5]: 25%
Activity [6]: 23%
Activity [7]: 31%
Activity [8]: 20%
Activity [9]: 24%
Activity [10]: 16%
Activity [11]: 20%

CC(=O)OC[C@H]1O[C@@H](NC(=S)N/N=C/c2ccncc2)[C@H](OC(C)=O)[C@@H](OC(C)=O)[C@@H]1OC(C)=O
Activity [1]: 23%
Activity [2]: 22%
Activity [3]: 8%
Activity [4]: 25%
Activity [5]: 11%
Activity [6]: 8%
Activity [7]: 33%
Activity [8]: 11%
Activity [9]: 11%
Activity [10]: 14%
Activity [11]: 11%

CC(=O)OC[C@H]1O[C@@H](NC(=S)N/N=C/c2ccc(Cl)cc2)[C@H](OC(C)=O)[C@@H](OC(C)=O)[C@@H]1OC(C)=O
Activity [1]: 19%
Activity [2]: 23%
Activity [3]: 10%
Activity [4]: 25%
Activity [5]: 6%
Activity [6]: 12%
Activity [7]: 33%
Activity [8]: 13%
Activity [9]: 14%
Activity [10]: 16%
Activity [11]: 22%

CC(=O)OC[C@H]1O[C@@H](NC(=S)N/N=C/c2cccnc2)[C@H](OC(C)=O)[C@@H](OC(C)=O)[C@@H]1OC(C)=O
Activity [1]: 26%
Activity [2]: 18%
Activity [3]: 10%
Activity [4]: 28%
Activity [5]: 14%
Activity [6]: 9%
Activity [7]: 26%
Activity [8]: 13%
Activity [9]: 15%
Activity [10]: 16%
Activity [11]: 14%

COc1ccc(NNC(=S)N[C@@H]2O[C@H](COC(C)=O)[C@@H](OC(C)=O)[C@H](OC(C)=O)[C@H]2OC(C)=O)cc1
Activity [1]: 23%
Activity [2]: 28%
Activity [3]: 10%
Activity [4]: 37%
Activity [5]: 12%
Activity [6]: 7%
Activity [7]: 32%
Activity [8]: 15%
Activity [9]: 18%
Activity [10]: 21%
Activity [11]: 18%

CC(=O)OC[C@H]1O[C@@H](NC(=S)N/N=C(\C)c2ccc(Br)cc2)[C@H](OC(C)=O)[C@@H](OC(C)=O)[C@@H]1OC(C)=O
Activity [1]: 24%
Activity [2]: 16%
Activity [3]: 25%
Activity [4]: 33%
Activity [5]: 26%
Activity [6]: 16%
Activity [7]: 29%
Activity [8]: 14%
Activity [9]: 22%
Activity [10]: 21%
Activity [11]: 26%

COc1ccc(/C(C)=N/NC(=S)N[C@@H]2O[C@H](COC(C)=O)[C@@H](OC(C)=O)[C@H](OC(C)=O)[C@H]2OC(C)=O)cc1OC
Activity [1]: 27%
Activity [2]: 22%
Activity [3]: 22%
Activity [4]: 24%
Activity [5]: 23%
Activity [6]: 25%
Activity [7]: 35%
Activity [8]: 15%
Activity [9]: 19%
Activity [10]: 9%
Activity [11]: 24%

Cc1c(C)c2c(c(C)c1O)CC[C@@](C)(CCC[C@H](C)CCC[C@H](C)CCCC(C)C)O2
Activity [12]: 53%

Reference: ChEMBL document CHEMBL1154533, “Syntheses and evaluation of glucosyl aryl thiosemicarbazide and glucosyl thiosemicarbazone derivatives as antioxidant and anti-dyslipidemic agents” (2009)
